According to ChEMBL document CHEMBL4480385, “Design, synthesis and molecular docking studies of novel N-arylsulfonyl-benzimidazoles with anti Trypanosoma cruzi activity” (Eur J Med Chem, 2019):

System: Trypanosoma cruzi
Assay: Inhibition of PFK in Trypanosoma cruzi IRHOD/CO/2008/SN3 epimastigotes assessed as change in D-lactate excretion at IC25 after 96 hrs by 1H NMR analysis relative to control
Design: scale not given: the % may be the effect or the level left
Conditions: not given
Method in brief: (§1)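 SN3 epimastigotes (starting at 5 × 10⁵ cells/mL) were incubated with compound for 96 h at 28 °C, alongside drug-free control cultures. Cells were pelleted at 400 g for 10 min. Excreted end products in the supernatant were identified and quantified by ¹H NMR against a DSS reference signal, and compared with the controls.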

SMILES	Activity [%]
O=S(=O)(c1ccccc1)n1cnc2ccccc21	16.4
O=S(=O)(c1ccc(C(F)(F)F)cc1)n1cnc2ccccc21	25.8
Cc1cc(C)c(C)c(S(=O)(=O)n2cnc3ccccc32)c1C	26.4
CC(=O)Nc1ccc(S(=O)(=O)n2cnc3ccccc32)cc1	25.5
O=[N+]([O-])c1cccc(S(=O)(=O)n2cnc3ccccc32)c1	-3.97

System: Trypanosoma cruzi
Assay: Potency index, ratio benznidazole IC50 to test compound IC50 for anti-trypanosomal activity against Trypanosoma cruzi IRHOD/CO/2008/SN3 amastigotes infected in African green monkey Vero cells
Assay type: functional
Conditions: not given
Method in brief: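 Vero cells were grown in RPMI with 10% inactivated FBS at 37 °C in 5% CO2. They were seeded at 1 × 10⁴ cells/well on coverslips, cultured for 2 days, then infected with metacyclic T. cruzi at 10:1 for 24 h and washed. Compounds at 1, 10, 25 and 50 were added for 72 h. Amastigotes in methanol-fixed, Giemsa-stained preparations were counted against untreated cultures.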

SMILES	Ratio IC50
CC(=O)Nc1ccc(S(=O)(=O)n2cnc3ccccc32)cc1	2

System: Vero
Assay: Cytotoxicity against African green monkey Vero cells after 72 hrs by propidium iodide/fluorescein diacetate staining based flow cytometry
Assay type: cell-based
Conditions: Chlorocebus sabaeus

SMILES	IC50 [µM]
O=S(=O)(c1ccccc1)n1cnc2ccccc21	1770
O=S(=O)(c1ccc(Br)cc1)n1cnc2ccccc21	1190
CC(C)(C)c1ccc(S(=O)(=O)n2cnc3ccccc32)cc1	68.5
Cc1ccc(S(=O)(=O)n2cnc3ccccc32)cc1	108
O=S(=O)(c1ccc(C(F)(F)F)cc1)n1cnc2ccccc21	460
O=S(=O)(c1ccc(Cl)cc1)n1cnc2ccccc21	122
CC(=O)c1ccc(S(=O)(=O)n2cnc3ccccc32)cc1	656
Cc1cc(C)c(C)c(S(=O)(=O)n2cnc3ccccc32)c1C	205
O=[N+]([O-])c1ccccc1S(=O)(=O)n1cnc2ccccc21	120
CC(=O)Nc1ccc(S(=O)(=O)n2cnc3ccccc32)cc1	468
O=[N+]([O-])c1cccc(S(=O)(=O)n2cnc3ccccc32)c1	648
O=[N+]([O-])c1ccc(S(=O)(=O)n2cnc3ccccc32)cc1	347
O=S(=O)(c1cccc(C(F)(F)F)c1)n1cnc2ccccc21	59.8

System: not listed separately
Assay: Selectivity index, ratio of IC50 for African green monkey Vero cells to IC50 for Trypanosoma cruzi IRHOD/CO/2008/SN3 amastigotes infected in African green monkey Vero cells
Assay type: toxicity
Conditions: read-out: Ratio IC50

SMILES	selectivity ratio
O=S(=O)(c1ccccc1)n1cnc2ccccc21	47.3
O=S(=O)(c1ccc(Br)cc1)n1cnc2ccccc21	33.3
O=S(=O)(c1ccc(C(F)(F)F)cc1)n1cnc2ccccc21	19.2
Cc1cc(C)c(C)c(S(=O)(=O)n2cnc3ccccc32)c1C	10.8
CC(=O)Nc1ccc(S(=O)(=O)n2cnc3ccccc32)cc1	45.9
O=[N+]([O-])c1cccc(S(=O)(=O)n2cnc3ccccc32)c1	40.6

System: Trypanosoma cruzi
Assay: Inhibition of PFK in Trypanosoma cruzi IRHOD/CO/2008/SN3 epimastigotes assessed as change in pyruvate excretion at IC25 after 96 hrs by 1H NMR analysis relative to control
Design: scale not given: the % may be the effect or the level left
Conditions: not given
Method in brief: as §1

SMILES	Activity [%]
O=S(=O)(c1ccccc1)n1cnc2ccccc21	-13.4
O=S(=O)(c1ccc(C(F)(F)F)cc1)n1cnc2ccccc21	10.6
Cc1cc(C)c(C)c(S(=O)(=O)n2cnc3ccccc32)c1C	10.9
CC(=O)Nc1ccc(S(=O)(=O)n2cnc3ccccc32)cc1	2.38
O=[N+]([O-])c1cccc(S(=O)(=O)n2cnc3ccccc32)c1	-30.2

Target: not listed separately
Assay: Inhibition of Trypanosoma cruzi holoenzyme form of PFK
Conditions: not given

SMILES	pIC50
Cc1cc(NS(=O)(=O)c2ccc(NC(=O)Cc3ccc4ccccc4c3)cc2)no1	3.26
O=C(Cc1ccc(Cl)c(Cl)c1)Nc1ccc(S(=O)(=O)Nc2cccc(O)c2)cc1	3.16
Cc1cc(NS(=O)(=O)c2ccc(NC(=O)Cc3ccc(Cl)c(C(F)(F)F)c3)cc2)no1	2.86
COc1ccc(CC(=O)Nc2ccc(S(=O)(=O)Nc3cc(C)on3)cc2)cc1C	4.31
Cc1cc(NS(=O)(=O)c2ccc(NC(=O)Cc3ccc(Cl)c(Cl)c3)cc2)no1	2.36
O=C(Cc1ccc(Cl)c(Cl)c1)Nc1ccc(S(=O)(=O)Nc2nccs2)cc1	1.61
Cc1cc(NS(=O)(=O)c2ccc(NCCc3ccc(Cl)c(Cl)c3)cc2)no1	4.21
O=C(Cc1ccc(Cl)c(Cl)c1)Nc1ccc(S(=O)(=O)Nc2nncs2)cc1	1.72
Cc1cc(NS(=O)(=O)c2ccc(NC(=O)Cc3ccc(F)c(Cl)c3)cc2)no1	2.66

System: Trypanosoma cruzi
Assay: Inhibition of PFK in Trypanosoma cruzi IRHOD/CO/2008/SN3 epimastigotes assessed as change in L-alanine excretion at IC25 after 96 hrs by 1H NMR analysis relative to control
Design: scale not given: the % may be the effect or the level left
Conditions: not given
Method in brief: as §1

SMILES	Activity [%]
O=S(=O)(c1ccccc1)n1cnc2ccccc21	-3.24
O=S(=O)(c1ccc(C(F)(F)F)cc1)n1cnc2ccccc21	9.92
Cc1cc(C)c(C)c(S(=O)(=O)n2cnc3ccccc32)c1C	10.4
CC(=O)Nc1ccc(S(=O)(=O)n2cnc3ccccc32)cc1	6.8
O=[N+]([O-])c1cccc(S(=O)(=O)n2cnc3ccccc32)c1	-22.7

System: Trypanosoma cruzi
Assay: Anti-trypanosomal activity against Trypanosoma cruzi IRHOD/CO/2008/SN3 epimastigotes after 72 hrs by Neubauer hemocytometric method
Assay type: functional, organism-based
Conditions: IRHOD/CO/2008/SN3, 72 h

SMILES	IC50 [µM]
O=S(=O)(c1ccccc1)n1cnc2ccccc21	9
O=S(=O)(c1ccc(Br)cc1)n1cnc2ccccc21	23.5
CC(C)(C)c1ccc(S(=O)(=O)n2cnc3ccccc32)cc1	3
Cc1ccc(S(=O)(=O)n2cnc3ccccc32)cc1	23.8
O=S(=O)(c1ccc(C(F)(F)F)cc1)n1cnc2ccccc21	6.2
O=S(=O)(c1ccc(Cl)cc1)n1cnc2ccccc21	16.8
CC(=O)c1ccc(S(=O)(=O)n2cnc3ccccc32)cc1	26.8
Cc1cc(C)c(C)c(S(=O)(=O)n2cnc3ccccc32)c1C	2.2
O=[N+]([O-])c1ccccc1S(=O)(=O)n1cnc2ccccc21	5.5
CC(=O)Nc1ccc(S(=O)(=O)n2cnc3ccccc32)cc1	7.2
O=[N+]([O-])c1cccc(S(=O)(=O)n2cnc3ccccc32)c1	4.6
O=[N+]([O-])c1ccc(S(=O)(=O)n2cnc3ccccc32)cc1	2.6
O=S(=O)(c1cccc(C(F)(F)F)c1)n1cnc2ccccc21	13.9

Target: not listed separately
Assay: Inhibition of Trypanosoma cruzi apoenzyme form of PFK
Conditions: not given

SMILES	pIC50
O=S(=O)(c1ccccc1)n1cnc2ccccc21	3.95
Cc1cc(NS(=O)(=O)c2ccc(NC(=O)Cc3ccc4ccccc4c3)cc2)no1	3.31
O=C(Cc1ccc(Cl)c(Cl)c1)Nc1ccc(S(=O)(=O)Nc2cccc(O)c2)cc1	3.26
O=S(=O)(c1ccc(Br)cc1)n1cnc2ccccc21	4.37
Cc1cc(NS(=O)(=O)c2ccc(NC(=O)Cc3ccc(Cl)c(C(F)(F)F)c3)cc2)no1	2.96
COc1ccc(CC(=O)Nc2ccc(S(=O)(=O)Nc3cc(C)on3)cc2)cc1C	4.31
Cc1cc(NS(=O)(=O)c2ccc(NC(=O)Cc3ccc(Cl)c(Cl)c3)cc2)no1	2.36
O=C(Cc1ccc(Cl)c(Cl)c1)Nc1ccc(S(=O)(=O)Nc2nccs2)cc1	1.61
Cc1cc(NS(=O)(=O)c2ccc(NCCc3ccc(Cl)c(Cl)c3)cc2)no1	4.21
O=C(Cc1ccc(Cl)c(Cl)c1)Nc1ccc(S(=O)(=O)Nc2nncs2)cc1	1.72
Cc1cc(NS(=O)(=O)c2ccc(NC(=O)Cc3ccc(F)c(Cl)c3)cc2)no1	2.66
CC(C)(C)c1ccc(S(=O)(=O)n2cnc3ccccc32)cc1	3.48
Cc1ccc(S(=O)(=O)n2cnc3ccccc32)cc1	4.38
O=S(=O)(c1ccc(C(F)(F)F)cc1)n1cnc2ccccc21	3.79
O=S(=O)(c1ccc(Cl)cc1)n1cnc2ccccc21	4.23
CC(=O)c1ccc(S(=O)(=O)n2cnc3ccccc32)cc1	4.43
Cc1cc(C)c(C)c(S(=O)(=O)n2cnc3ccccc32)c1C	3.34
O=[N+]([O-])c1ccccc1S(=O)(=O)n1cnc2ccccc21	3.74
CC(=O)Nc1ccc(S(=O)(=O)n2cnc3ccccc32)cc1	3.86
O=[N+]([O-])c1cccc(S(=O)(=O)n2cnc3ccccc32)c1	3.66
O=[N+]([O-])c1ccc(S(=O)(=O)n2cnc3ccccc32)cc1	3.41
O=S(=O)(c1cccc(C(F)(F)F)c1)n1cnc2ccccc21	4.14

System: Trypanosoma cruzi
Assay: Inhibition of PFK in Trypanosoma cruzi IRHOD/CO/2008/SN3 epimastigotes assessed as change in succinate excretion at IC25 after 96 hrs by 1H NMR analysis relative to control
Design: scale not given: the % may be the effect or the level left
Conditions: not given
Method in brief: as §1

SMILES	Activity [%]
O=S(=O)(c1ccccc1)n1cnc2ccccc21	-16
O=S(=O)(c1ccc(C(F)(F)F)cc1)n1cnc2ccccc21	-7.22
Cc1cc(C)c(C)c(S(=O)(=O)n2cnc3ccccc32)c1C	-7.22
CC(=O)Nc1ccc(S(=O)(=O)n2cnc3ccccc32)cc1	28.3
O=[N+]([O-])c1cccc(S(=O)(=O)n2cnc3ccccc32)c1	-33.2

System: Trypanosoma cruzi
Assay: Inhibition of PFK in Trypanosoma cruzi IRHOD/CO/2008/SN3 epimastigotes assessed as change in acetate excretion at IC25 after 96 hrs by 1H NMR analysis relative to control
Design: scale not given: the % may be the effect or the level left
Conditions: not given
Method in brief: as §1

SMILES	Activity [%]
O=S(=O)(c1ccccc1)n1cnc2ccccc21	3.31
O=S(=O)(c1ccc(C(F)(F)F)cc1)n1cnc2ccccc21	11.8
Cc1cc(C)c(C)c(S(=O)(=O)n2cnc3ccccc32)c1C	12
CC(=O)Nc1ccc(S(=O)(=O)n2cnc3ccccc32)cc1	12.3
O=[N+]([O-])c1cccc(S(=O)(=O)n2cnc3ccccc32)c1	-16.6

System: Trypanosoma cruzi
Assay: Potency index, ratio benznidazole IC50 to test compound IC50 for anti-trypanosomal activity against Trypanosoma cruzi IRHOD/CO/2008/SN3 epimastigotes
Assay type: functional
Conditions: not given
Method in brief: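 Epimastigotes of the SN3 strain were grown in TLM with 10% inactivated FBS at 28 °C in air. Compounds or benznidazole, dissolved in PEG:EtOH (7:3), were added at final levels of 1, 10, 25 and 50 and left for 72 h. Parasites were counted by haemocytometer. IC50 for 50% growth inhibition was fitted by PROBIT, and values are the mean of three experiments.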

SMILES	Ratio IC50
CC(C)(C)c1ccc(S(=O)(=O)n2cnc3ccccc32)cc1	3 - 5
Cc1cc(C)c(C)c(S(=O)(=O)n2cnc3ccccc32)c1C	3 - 5
O=[N+]([O-])c1ccccc1S(=O)(=O)n1cnc2ccccc21	3 - 5
O=[N+]([O-])c1cccc(S(=O)(=O)n2cnc3ccccc32)c1	3 - 5
O=[N+]([O-])c1ccc(S(=O)(=O)n2cnc3ccccc32)cc1	3 - 5

System: not listed separately
Assay: Selectivity index, ratio of IC50 for African green monkey Vero cells to IC50 for Trypanosoma cruzi IRHOD/CO/2008/SN3 epimastigotes
Assay type: toxicity
Conditions: read-out: Ratio IC50

SMILES	selectivity ratio
O=S(=O)(c1ccccc1)n1cnc2ccccc21	196
O=S(=O)(c1ccc(Br)cc1)n1cnc2ccccc21	50.5
CC(C)(C)c1ccc(S(=O)(=O)n2cnc3ccccc32)cc1	22.5
Cc1ccc(S(=O)(=O)n2cnc3ccccc32)cc1	4.5
O=S(=O)(c1ccc(C(F)(F)F)cc1)n1cnc2ccccc21	74.8
O=S(=O)(c1ccc(Cl)cc1)n1cnc2ccccc21	7.3
CC(=O)c1ccc(S(=O)(=O)n2cnc3ccccc32)cc1	24.5
Cc1cc(C)c(C)c(S(=O)(=O)n2cnc3ccccc32)c1C	91.7
O=[N+]([O-])c1ccccc1S(=O)(=O)n1cnc2ccccc21	22
CC(=O)Nc1ccc(S(=O)(=O)n2cnc3ccccc32)cc1	65.4
O=[N+]([O-])c1cccc(S(=O)(=O)n2cnc3ccccc32)c1	141
O=[N+]([O-])c1ccc(S(=O)(=O)n2cnc3ccccc32)cc1	135
O=S(=O)(c1cccc(C(F)(F)F)c1)n1cnc2ccccc21	4.3

System: Trypanosoma cruzi
Assay: Anti-trypanosomal activity against Trypanosoma cruzi IRHOD/CO/2008/SN3 amastigotes infected in African green monkey Vero cells after 72 hrs by Giemsa-staining based microscopic analysis
Assay type: functional, organism-based
Conditions: IRHOD/CO/2008/SN3, Vero

SMILES	IC50 [µM]
O=S(=O)(c1ccccc1)n1cnc2ccccc21	37.3
O=S(=O)(c1ccc(Br)cc1)n1cnc2ccccc21	35.7
O=S(=O)(c1ccc(C(F)(F)F)cc1)n1cnc2ccccc21	24
Cc1cc(C)c(C)c(S(=O)(=O)n2cnc3ccccc32)c1C	19
CC(=O)Nc1ccc(S(=O)(=O)n2cnc3ccccc32)cc1	10.1
O=[N+]([O-])c1cccc(S(=O)(=O)n2cnc3ccccc32)c1	15.9
